Rows were chosen to be rich in hits. Some 2.2% of all compounds tested hit in one or more screens of this group.
ARFGAP1 inh: inhibitors of rat ARFGAP1 GAP activity, primary screen, biochemical, fluorescence polarization, GDP tracer. inhibition, % at 16.5 µM. AID 651572, 2012. Arfgap1-stimulated ARF1 GTP hydrolysis, GDP FP detection. 0.26% of 360,000 active. ADP-ribosylation factor GTPase-activating protein 1 (Rattus norvegicus), Q62848;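 active = inhibition above a per-plate limit, mean inhibition of low control wells plus 3 SD, cut at about 25% in these data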
Target sequence (Q62848 1-136 limits assumed): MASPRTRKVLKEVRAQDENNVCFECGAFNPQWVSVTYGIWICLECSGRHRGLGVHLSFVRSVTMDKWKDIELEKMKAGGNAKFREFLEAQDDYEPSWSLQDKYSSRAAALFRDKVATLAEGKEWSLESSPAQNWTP
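Repeats: one replicate per compound; assay system: rat Arfgap1 catalytic domain, aa 1-136; times: enzyme reaction 120 min at 25 °C after 20 min preincubation; detection: FP of antibody-bound GDP Alexa 633 tracer, ex 620/em 688 nm; benchmarks: high control wells lacking Arfgap1, low control full reaction with DMSO; reagent: human ARF1(Δ1-17)-GTP substrate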
NRP1-CendR mod: modulators of CendR peptide binding to NRP-1, primary screen, biochemical, fluorescence polarization, uHTS | 0.85% of 360,000 active | Neuropilin-1 (Homo sapiens), O14786 | inhibition, % at 25 µM | FAM-RPARPAR peptide binding to NRP-1 | AID 602438, 2012;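 active = inhibition or corrected inhibition above about 18%, plus a signal ratio from 0.5 to 1.5, limit read from the data, passing the limit was not always enough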
V-ATPase pHluor: regulators of yeast V-ATPase proton pumping, primary screen, pHLuorin cytosolic pH fluorescence | S. cerevisiae | response, % at 10 µM | 0.37% of 350,000 active | AID 504577, 2011; in the data active = response mostly above about 7.3%, no sharp cut-off; inactive = mostly below about 5.4%; also: actives read high
ASAP1 inh: inhibitors of human ASAP1 ArfGAP activity, primary screen, biochemical, fluorescence polarization; ASAP1-stimulated ARF1 GTP hydrolysis, GDP FP detection; 0.19% of 360,000 active; inhibition, % at 16.5 µM; AID 624377, 2012; Arf-GAP with SH3 domain, ANK repeat and PH domain-containing protein 1 (Homo sapiens), …; in the data active = inhibition above about 25%
Granule exo inh: LAMP-1 surface exposure blockers, TALL-104 cells – cell-based, flow cytometry, MLPCN library, primary screen. AID 651702, 2012. 0.66% of 360,000 active. TALL-104 LAMP-1 surface exposure; cells stimulated with thapsigargin and PMA. inhibition, % at 10 µM;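 active = inhibition above about 55%, limit read from the data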
Each line names hits and unclear results; the compound was inactive in the other large screens.

COc1ccccc1-c1nnc(SCC(=O)O)n1-c1ccccc1	none
CC(C)C[C@@H](CN1CCCC1CN1C(=S)NC[C@@H]1Cc1ccc(O)cc1)N1C[C@H](Cc2ccc(O)cc2)N(CC2CCCCC2)C1=S (some centres not stated)	Granule exo inh 57
O=C(c1ccco1)[C@@H]1[C@@H]2C(=O)N(c3ccc(Br)cc3)C(=O)[C@@H]2C2c3ccccc3C=CN21 (some centres not stated)	none
Oc1cc(O)cc(C=Cc2ccc(O)c(O)c2)c1	none (no result: NRP1-CendR mod, V-ATPase pHluor, Granule exo inh)
O=C(NCCN1CCOCC1)c1cc(-c2ccc(F)cc2)on1	NRP1-CendR mod 38
COc1ccccc1NS(=O)(=O)c1ccc(N/N=C/C=C/c2ccccc2[N+](=O)[O-])c([N+](=O)[O-])c1	NRP1-CendR mod 29
CCOC(=O)C1CCN(c2nc3c(C)cccn3c(=O)c2/C=C(\C#N)S(=O)(=O)c2ccccc2)CC1	Granule exo inh 84
N#Cc1ccsc1NC(=O)C1CCCN1S(=O)(=O)c1cccs1 (configuration not stated)	none
COC(=O)[C@]12C[C@H](CC(=O)NCCCN3CCCC3=O)C(=O)N(Cc3ccccc3)C1=C[C@H](C(C)C)O[C@@H]2C1CC1	none (no result: NRP1-CendR mod, V-ATPase pHluor, Granule exo inh)
CCCS(=O)(=O)N1CCC(C(=O)Oc2ccc(OC)cc2)CC1	none
Cc1ccc(SCC(=O)NCCSC(C)(C)C)cc1	V-ATPase pHluor 19
COc1cc(CC(=O)OCC(=O)N2C(C)CCCC2C)cc(OC)c1OC (configuration not stated)	NRP1-CendR mod 26
Cc1ccn2c(=O)nc(SCC(=O)c3ccccc3)nc2c1	none
CC1Cc2ccccc2N1S(=O)(=O)c1cccc(C(=O)N2CCN(c3ncccn3)CC2)c1 (configuration not stated)	NRP1-CendR mod 35
CCC(=C(c1ccc(OC)cc1)c1ccc(OC)cc1)c1cn(CC(O)CN(CCO)CCO)c2ccccc12 (configuration not stated)	Granule exo inh 72
COc1cc(NCCCCCCN)c2ncccc2c1OC	NRP1-CendR mod 31
CCOC(=O)C1=C[C@@H](C(C)(C)C)N(S(=O)(=O)c2ccc([N+](=O)[O-])cc2)[C@H]1c1ccccc1	NRP1-CendR mod 22.7 (no result: V-ATPase pHluor)
COc1ccncc1-c1csc(C(O)c2ccccc2)n1 (configuration not stated)	NRP1-CendR mod 23 (no result: V-ATPase pHluor)
CNC(=O)c1ccccc1Nc1ccc(SC(F)F)cc1	none
C[C@@H]1CN([C@H](C)CO)C(=O)CCCn2nncc2CO[C@@H]1CN(C)C(=O)CCC(F)(F)F	NRP1-CendR mod 27
COc1ccc(NC(=O)c2c(-c3c(Cl)cccc3Cl)noc2C)c(OC)c1	NRP1-CendR mod 26
COc1ccc(-c2csc(C(O)c3ccccc3)n2)cc1 (configuration not stated)	none (no result: V-ATPase pHluor)
CC(O)(c1cccnc1)c1nc(/C=C/c2ccccc2)cs1 (configuration not stated)	NRP1-CendR mod 26 (no result: V-ATPase pHluor)
COc1ccc(C(=O)C2CCCN(C(=O)c3cccs3)C2)cc1F (configuration not stated)	none
O=C(CSCc1ccc(Br)cc1)Nc1ccc(S(=O)(=O)N2CCOCC2)cc1	none
Cc1ccc(C(=O)NNC(=O)c2ccc3ccccc3c2O)cc1	none
COC(=O)[C@H](CC(C)C)NS(=O)(=O)c1ccccc1	NRP1-CendR mod 23
C[C@@H]1ON(C)[C@H]2C[C@H]3c4cc(-c5cc6ccccc6o5)ccc4CCN3C[C@@H]12	none (no result: NRP1-CendR mod, V-ATPase pHluor, Granule exo inh)
COC(=O)C[C@H]1c2cc(F)cc(F)c2S(=O)(=O)N1C1CCN(Cc2ccccc2)CC1	NRP1-CendR mod 26.8
O=c1[nH]c(Nc2ccccn2)cc2ccccc12	NRP1-CendR mod 45
COc1cc(C(=O)Nc2ccccc2C2COC(=O)C2=N)cc(OC)c1OC (configuration not stated)	none
COc1ccc(-c2cc(-c3cccs3)c(C#N)c(SCC(=O)NCc3ccccc3OC)n2)cc1	none
COC(=O)c1cc(NC(=O)CN(c2cccc(OC)c2)S(=O)(=O)c2ccccc2)ccc1Cl	none
CCN(CC(=O)NCc1cccs1)C(=O)c1ccc(S(=O)(=O)N(C)c2ccccc2)cc1	NRP1-CendR mod 21
O=C(COC(=O)C1CC(=O)N(Cc2ccccc2)C1)Nc1ccc(Cl)cc1F (configuration not stated)	none
c1ccc(Nc2nnc(-c3cccnc3)s2)cc1	none
COc1ccc(C(C)(C)C)cc1NC(=O)CCc1c(C)noc1C	NRP1-CendR mod 28.4
CCC(C)NC(=O)Cc1ccc(-c2ccccc2)cc1 (configuration not stated)	V-ATPase pHluor 88

Screening results from PubChem BioAssay.
